Values joined by “and” are separate entries in the source; they are usually repeats but may differ in a detail not shown here. Identical values can stand only once.
Legend:
[1] = molecular target: T1, Sterol O-acyltransferase 1 (Rattus norvegicus) (UniProt O70536); test: In vitro inhibition of acyl coenzyme A:cholesterol acyltransferase; design: concentration or dose not given beside the values; settings: concentration not given here
T1 sequence (whole entry): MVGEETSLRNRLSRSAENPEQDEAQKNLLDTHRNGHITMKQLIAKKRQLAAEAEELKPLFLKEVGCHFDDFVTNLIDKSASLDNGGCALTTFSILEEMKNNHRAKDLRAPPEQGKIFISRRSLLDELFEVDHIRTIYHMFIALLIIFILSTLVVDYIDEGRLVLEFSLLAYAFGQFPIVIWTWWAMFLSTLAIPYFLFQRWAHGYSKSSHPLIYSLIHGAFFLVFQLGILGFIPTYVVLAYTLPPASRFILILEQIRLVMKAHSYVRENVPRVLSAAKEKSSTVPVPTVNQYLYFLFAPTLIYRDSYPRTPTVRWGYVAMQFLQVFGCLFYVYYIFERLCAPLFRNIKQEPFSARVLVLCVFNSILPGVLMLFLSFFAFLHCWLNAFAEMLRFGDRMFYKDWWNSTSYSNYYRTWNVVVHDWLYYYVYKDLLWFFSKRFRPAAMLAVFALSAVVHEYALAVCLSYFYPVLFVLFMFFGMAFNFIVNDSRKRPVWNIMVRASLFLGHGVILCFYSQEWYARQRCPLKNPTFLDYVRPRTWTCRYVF
Summary of the method: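 Enzyme fatty acyl-CoA:cholesterol acyltransferase (ACAT), assayed in vitro at a single drug concentration of 5.2 μg/mL. The value is the mean percent inhibition of enzyme activity.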

Rattus norvegicus [2] = test: In vivo sterol lowering activity at dose of 0.10 % of the diet; format: functional
Summary of the method: (§1)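 Normal rats were dosed in the diet. Serum sterol and triglyceride levels were measured and expressed as the mean percent of control values. Significance versus control was reported at p < 0.05, 0.01 and 0.001.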

Rattus norvegicus [3] = test: In vivo triglyceride lowering activity dosed at 0.10 % of the diet.; format: functional; summary of the method: as §1

Row | SMILES | inhibition [1] | serum sterol level, percent of control (Rattus norvegicus [2]) [%] | serum triglyceride, percent of control (Rattus norvegicus [3]) [%]
1 | CCCCCCCCCCCCCCCCN(C(=O)C(F)(F)F)c1ccc(C(=O)NO)cc1 | 0% | 96 | 91
2 | CCCCCCCCCCCCCCCCN(C(C)=O)c1ccc(C(=O)OCC(O)CO)cc1 (stereo not given) | 0% | 106 | 110
3 | CCCCCCCCCCCCCCCCN(C(=O)C(F)(F)F)c1ccc(C(=O)C(C(=O)OCC)C(=O)OC(C)(C)C)cc1 (stereo not given) | < 49% | 90 | <64
4 | CCCCCCCCCCCCCCCCNc1ccc(C(=O)OC/C=C/COC(=O)c2ccc(NCCCCCCCCCCCCCCCC)cc2)cc1 | 10% | 91 | –
5 | CCCCCCCCCCCCCCCCNc1ccc(C(=O)O)c(O)c1 | 49% | 108 | <57
6 | CCCCCCCCCCCCCCCCNc1ccc(C(=O)OCC)cc1F | 5% | 105 | 74
7 | CCCCCCCCCCCCCCCCNc1csc(C#N)c1 | < 41% | 92 | 99
8 | CCCCCCCCCCCCCCCCNc1ccc(C(=O)OCC)c(F)c1 | – | 90 | <68
9 | CCCCCCCCCCCCCCCCNc1ccc(C(=O)OCC(O)COCC)cc1 (stereo not given) | 9% | <68 | <47
10 | CCCCCCCCCCCCCCCCN(C(=O)C(F)(F)F)c1ccc(C(=O)N2CCCCC2)cc1 | < 68% | 92 | <68
11 | CCCCCCCCCCCCCCCCNc1ccc(C(=O)CC(=O)OC)cc1 | < 43% | <84 | <47
12 | CCCCCCCCCCCCCCCCNc1ccc(-c2nn[nH]n2)cc1 | 78% | 89 | 91
13 | CCCCCCCCCCCCCCCCNc1ccc(C(=O)Oc2ccc(C(=O)OC(C)(C)C)cc2)cc1 | – | 103 | <67
14 | CCCCCCCCCCCCCCCCNc1ccc(C(=O)NC(C)C(=O)O)cc1 (stereo not given) | 45% | 102 | 132
15 | CCCCCCCCCCCCCCCCNc1ccc(SCC(=O)OCC)cc1 | 13% | 99 | 126
16 | CCCCCCCCCCCCCCCCNc1ccc(CO)cc1.Cl | – | 99 | 100
17 | CCCCCCCCCCCCCCCCNc1ccc(C(=O)OCC(COC(C)=O)OC(C)=O)cc1 (stereo not given) | 22% | <66 | <40
18 | CCCCCCCCCCCCCCCCNc1ccc(C(=O)NS(=O)(=O)c2ccc(C)cc2)cc1 | < 77% | – | –
19 | CCCCCCCCCCCCCCCCNc1ncc(C(=O)OCC)cn1 | 13% | – | –
20 | CCCCCCCCCCCCCCCCNc1ccc(C#N)cc1 | 8% and < 30% | – | –
21 | CCCCCCCCCCCCCCCCNc1ccc(C(=O)OCC2COC(c3ccccc3)O2)cc1 (stereo not given) | – | 84 | <50
22 | CCCCCCCCCCCCCCCCNc1csc(C(=O)OCC)c1 | < 24% | 112 | –
23 | CCCCCCCCCCCCCCCCNc1ccc(C(=O)OCC(O)CO)cc1 (stereo not given) | 0% | – | –
24 | CCCCCCCCCCCCCCCCNc1ccc(C#N)cc1.Cl | – | 100 | 88

More lines, main results first:

Row | inhibition [1] | SMILES | serum sterol level, percent of control (Rattus norvegicus [2]) [%] | serum triglyceride, percent of control (Rattus norvegicus [3]) [%]
25 | < 75% | CCCCCCCCCCCCCCCCN(C(=O)C(F)(F)F)c1ccc(C(=O)N2CCCCCC2)cc1 | 95 | <66
26 | 4% | CCCCCCCCCCCCCCCCN(C(C)=O)c1ccc(C(=O)OCC(O)COC(C)=O)cc1 (stereo not given) | 97 | 113
27 | 14% | CCCCCCCCCCCCCCCCN(C(=O)CCCCCCCCCCCCCCC)c1ccc(C(=O)OCC(O)CO)cc1 (stereo not given) | 99 | 72
28 | < 25% | CCCCCCCCCCCCCCCCN(C(=O)C(F)(F)F)c1ccc(C(=O)Nc2ccc(C(=O)OCC)cc2)cc1 | 95 | <69
29 | 0% | CCCCCCCCCCCCCCCCNc1ccc(C(=O)OC2CCCCCC2)cc1 | <87 | 84
30 | 6% | CCCCCCCCCCCCCCCCNc1cc(C(=O)OC)cc(C(=O)OC)c1 | 108 | 86
31 | < 33% | CCCCCCCCCCCCCCCCNc1ccc(C(C)O)cc1 (stereo not given) | 93 | 93
32 | < 72% | CCCCCCCCCCCCCCCCN(CC)c1ccc(C(=O)O)cc1 | – | –
33 | 12% | CCCCCCCCCCCCCCCCN(C(C)=O)c1ccc(C(=O)OCC(COC(C)=O)OC(C)=O)cc1 (stereo not given) | 101 | 111
34 | < 23% | CCCCCCCCCCCCCCCCNc1ccc(C(=O)OC)c(F)c1 | 99 | 79
35 | 0% | CCCCCCCCCCCCCCCCN(C)c1ccc(C(=O)OCC(O)CO)cc1 (stereo not given) | 99 | 93
36 | < 22% | CCCCCCCCCCCCCCCCN(C(C)=O)c1ccc(CO)cc1 | 99 | 105
37 | 0% | CCCCCCCCCCCCCCCCNc1ccc(C(=O)OCC(O)COC)cc1 (stereo not given) | <77 | <65
38 | 10% and 16% | CCCCCCCCCCCCCCCCNc1ccc(CO)cc1 | – | –

Source: ChEMBL document CHEMBL1122366, “Potential antiatherosclerotic agents. 3. Substituted benzoic and non benzoic acid analogues of cetaben” (1983)
